Each block holds one compound with its values, some of them ahead of it. Activity calls are given as the source filed them. The rule behind the calls is not given here.
What was measured:
Chymase = target: T1, Chymase (Homo sapiens, UniProt P23946); test: In vitro inhibitory activity was determined against human heart chymase
T1 sequence (P23946 whole entry): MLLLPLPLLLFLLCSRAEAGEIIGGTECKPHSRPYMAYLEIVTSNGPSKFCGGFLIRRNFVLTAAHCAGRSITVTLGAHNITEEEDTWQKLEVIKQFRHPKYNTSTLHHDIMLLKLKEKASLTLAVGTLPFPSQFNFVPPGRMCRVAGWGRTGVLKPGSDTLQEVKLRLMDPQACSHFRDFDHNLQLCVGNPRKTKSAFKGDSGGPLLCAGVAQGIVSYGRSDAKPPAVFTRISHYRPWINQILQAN

[1] = (§1) Steady state volume of distribution was determined; assay type: ADME, organism-based, Canis lupus familiaris; conditions: dog, in vivo; read-out: Vdss
In short: (§2)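 Male Sprague–Dawley rats (204–222 g) and male beagles (11.4–12.5 kg), n=3 each, fasted 18 h before and 4 h after dosing. Plasma sampled up to 24 h, quantified by LC–MS/MS with internal standard. AUC 0–infinity.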

[2] = as §1; assay type: ADME, organism-based; conditions: rat, in vivo; read-out: Vdss; in short: as §2
[3] = Pharmacokinetic parameter AUC after intravenous administration to dogs; assay type: ADME, organism-based, Canis lupus familiaris; conditions: dog, in vivo; in short: as §2
[4] = Pharmacokinetic parameter AUC after oral administration to dogs; assay type: ADME, organism-based, Canis lupus familiaris; conditions: dog, in vivo
In short: (§3)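 10 mg/kg by gavage to fasted male rats (suspension 10 mg/mL, 0.5% HPMC) or male beagles (solution 2.5 mg/mL, DMSO–PEG-400–1 M HCl–saline 2:38:10:50), n=3. Plasma sampled up to 24 h, assayed by LC–MS/MS. Cmax and Tmax taken from measured values. BA = (AUCpo×dose iv)/(AUCiv×dose po)×100, using 1 mg/kg iv.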

[5] = Plasma administration to rats; assay type: ADME, organism-based; conditions: rat; in short: as §2
[6] = Bioavailability administered orally at a dose of 10 mg/kg to dogs; assay type: ADME, organism-based, Canis lupus familiaris; conditions: dog, in vivo, po, read-out: BA; in short: as §3
[7] = Time to reach Cmax after oral administration to dogs; assay type: ADME, organism-based, Canis lupus familiaris; conditions: dog, in vivo; in short: as §3
[8] = Maximum plasma concentration after oral administration to rats; assay type: ADME, organism-based; set-up: route oral; conditions: rat; in short: as §3
[9] = Time to reach Cmax after oral administration to rats; assay type: ADME, organism-based; conditions: rat, in vivo; in short: as §3
[10] = Half life was evaluated after intravenous administration to dogs; assay type: ADME, organism-based, Canis lupus familiaris; conditions: dog, in vivo; in short: as §2
[11] = Plasma administration to dogs; assay type: ADME, organism-based, Canis lupus familiaris; conditions: dog; in short: as §2
[12] = Pharmacokinetic parameter AUC after intravenous administration to rats; assay type: ADME, organism-based; conditions: rat, in vivo; in short: as §2
[13] = Pharmacokinetic parameter AUC after oral administration to rats; assay type: ADME, organism-based; conditions: rat, in vivo; in short: as §3
[14] = Bioavailability administered orally at a dose of 10 mg/kg to rats; assay type: ADME, organism-based; conditions: rat, in vivo, po, read-out: BA; in short: as §3
[15] = Maximum plasma concentration after oral administration to dogs at a dose of 10 mg/kg; assay type: ADME, organism-based, Canis lupus familiaris; set-up: dose 10 mg/kg, route oral; conditions: dog; in short: as §3
[16] = target: Angiotensin-converting enzyme (Homo sapiens) (UniProt P12821); test: Inhibitory activity against human angiotensin I converting enzyme (10 uM); No inhibition
Sequence of Angiotensin-converting enzyme (Homo sapiens) (P12821 whole entry): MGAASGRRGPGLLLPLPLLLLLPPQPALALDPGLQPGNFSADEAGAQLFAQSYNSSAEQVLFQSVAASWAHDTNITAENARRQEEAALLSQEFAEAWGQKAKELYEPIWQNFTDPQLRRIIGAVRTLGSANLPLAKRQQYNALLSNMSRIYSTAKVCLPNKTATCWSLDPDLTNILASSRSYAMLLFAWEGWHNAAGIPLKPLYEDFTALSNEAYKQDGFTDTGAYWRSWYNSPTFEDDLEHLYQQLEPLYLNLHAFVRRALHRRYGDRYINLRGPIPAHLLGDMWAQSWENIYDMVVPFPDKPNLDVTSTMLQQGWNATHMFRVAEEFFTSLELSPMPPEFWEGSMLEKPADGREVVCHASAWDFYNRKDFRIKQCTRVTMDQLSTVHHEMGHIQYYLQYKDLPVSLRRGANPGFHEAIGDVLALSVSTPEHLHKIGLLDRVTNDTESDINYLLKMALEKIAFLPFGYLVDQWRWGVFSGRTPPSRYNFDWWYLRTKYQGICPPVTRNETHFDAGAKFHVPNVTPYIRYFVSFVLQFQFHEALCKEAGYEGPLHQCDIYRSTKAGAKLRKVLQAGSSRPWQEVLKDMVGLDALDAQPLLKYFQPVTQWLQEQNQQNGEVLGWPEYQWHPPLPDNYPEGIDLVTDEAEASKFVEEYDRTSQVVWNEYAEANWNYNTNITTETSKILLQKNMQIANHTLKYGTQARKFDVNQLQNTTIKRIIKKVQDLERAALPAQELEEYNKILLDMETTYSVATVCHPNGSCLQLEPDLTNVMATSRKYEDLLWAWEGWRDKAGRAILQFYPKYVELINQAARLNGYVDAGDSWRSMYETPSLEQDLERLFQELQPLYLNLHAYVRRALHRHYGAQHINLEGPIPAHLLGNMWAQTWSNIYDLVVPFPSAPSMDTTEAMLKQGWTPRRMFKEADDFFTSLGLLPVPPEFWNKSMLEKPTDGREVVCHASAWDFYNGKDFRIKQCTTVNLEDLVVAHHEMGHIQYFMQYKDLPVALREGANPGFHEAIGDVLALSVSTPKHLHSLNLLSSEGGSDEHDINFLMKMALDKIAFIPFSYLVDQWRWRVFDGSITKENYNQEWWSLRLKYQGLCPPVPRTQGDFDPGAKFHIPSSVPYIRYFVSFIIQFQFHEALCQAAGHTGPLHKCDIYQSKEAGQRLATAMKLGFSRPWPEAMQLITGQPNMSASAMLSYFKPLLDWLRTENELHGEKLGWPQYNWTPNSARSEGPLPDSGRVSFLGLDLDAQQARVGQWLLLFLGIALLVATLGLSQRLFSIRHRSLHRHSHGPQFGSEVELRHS

[17] = target: T2, Neutrophil elastase (Homo sapiens) (UniProt P08246); test: Inhibitory activity against human leukocyte elastase (10 uM); No inhibition
T2 sequence (whole entry): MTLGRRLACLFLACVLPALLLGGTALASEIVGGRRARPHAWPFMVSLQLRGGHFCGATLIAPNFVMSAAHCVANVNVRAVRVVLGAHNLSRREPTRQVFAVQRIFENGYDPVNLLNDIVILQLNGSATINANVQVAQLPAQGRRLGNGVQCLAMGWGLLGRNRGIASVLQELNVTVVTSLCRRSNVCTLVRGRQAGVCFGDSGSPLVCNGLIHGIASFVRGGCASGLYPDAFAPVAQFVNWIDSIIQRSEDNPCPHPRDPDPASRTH

Cathepsin G = target: T3, Cathepsin G (Homo sapiens, UniProt P08311); test: Inhibitory activity against human cathepsin G
T3 sequence (P08311 whole entry): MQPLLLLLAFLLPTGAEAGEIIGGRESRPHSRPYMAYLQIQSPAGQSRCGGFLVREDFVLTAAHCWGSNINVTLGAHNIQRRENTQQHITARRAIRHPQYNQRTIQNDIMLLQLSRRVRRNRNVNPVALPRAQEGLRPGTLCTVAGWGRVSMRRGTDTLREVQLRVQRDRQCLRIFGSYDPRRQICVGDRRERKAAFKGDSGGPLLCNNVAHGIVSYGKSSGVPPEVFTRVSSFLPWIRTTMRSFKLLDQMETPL
In short: (§4)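 Chymotrypsin-type assay: purified enzyme hydrolyzes succinyl-Ala-Ala-Pro-Phe-p-nitroanilide, with p-nitroaniline release followed at 405 nm. Ki derived, as means ± SEM of three independent experiments. Human heart chymase was a purified preparation.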

Mast cell protease 9 = target: T4, Mast cell protease 9 (Mus musculus, UniProt O35164); test: Inhibitory activity against mouse peritoneal chymase; in short: as §4
T4 sequence (O35164 whole entry): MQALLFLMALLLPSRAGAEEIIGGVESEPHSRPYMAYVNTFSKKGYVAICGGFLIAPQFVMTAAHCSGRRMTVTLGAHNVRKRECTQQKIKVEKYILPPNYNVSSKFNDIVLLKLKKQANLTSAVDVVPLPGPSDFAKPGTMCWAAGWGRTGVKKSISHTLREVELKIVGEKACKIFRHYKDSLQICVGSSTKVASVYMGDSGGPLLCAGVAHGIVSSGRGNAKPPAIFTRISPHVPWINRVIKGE

[18] = target: Prothrombin (Homo sapiens) (UniProt P00734); test: Inhibitory activity against human plasma thrombin (10 uM); No inhibition; assay type: cell-free
[19] = Half life was evaluated after intravenous administration to rats; assay type: ADME, organism-based; conditions: rat, in vivo; in short: as §2
[20] = The selectivity was determined for chymotrypsin to that of chymase

Ki (Chymase): 9.7 nM
Compound: Cc1cccc(-c2ncc(N)c(=O)n2CC(=O)NC(Cc2ccccc2)C(=O)C(F)(F)C(=O)Nc2cccc(C(=O)O)c2)c1 (stereo unspecified)

Ki (Chymase): 32.5 nM
Compound: Nc1cnc(-c2ccccc2)n(CC(=O)NC(Cc2ccccc2)C(=O)C(F)(F)C(=O)NCc2ccccc2)c1=O (stereo unspecified)

Ki (Chymase): 13.3 nM
Compound: Cc1cccc(-c2ncc(N)c(=O)n2CC(=O)NC(Cc2ccccc2)C(=O)C(F)(F)C(N)=O)c1 (stereo unspecified)

Ki (Chymase): 16.9 nM
Compound: Cc1cccc(-c2ncc(N)c(=O)n2CC(=O)NC(Cc2ccccc2)C(=O)C(F)(F)C(=O)NCC(=O)O)c1 (stereo unspecified)

Ki (Chymase): 18.5 nM
Compound: CCCCCNC(=O)C(F)(F)C(=O)C(Cc1ccccc1)NC(=O)Cn1c(-c2cccc(C)c2)ncc(N)c1=O (stereo unspecified)

Ki (Chymase): 489 nM
Compound: Cc1cccc(-c2ncc(N)c(=O)n2CC(=O)NC(Cc2ccccc2)C(=O)C(F)(F)C(=O)N(C)C)c1 (stereo unspecified)

Ki (Chymase): 50.6 nM
Compound: Cc1cccc(-c2ncc(N)c(=O)n2CC(=O)NC(Cc2ccccc2)C(=O)C(F)(F)F)c1 (stereo unspecified)

Ki (Chymase): 28.9 nM
Compound: Cc1cccc(-c2ncc(N)c(=O)n2CC(=O)NC(Cc2ccccc2)C(=O)C(F)(F)C(=O)NCc2cccnc2)c1 (stereo unspecified)

Ki (Chymase): > 10000 nM
Compound: Cc1cccc(-c2ncc(N)c(=O)n2CC(=O)NC(Cc2ccccc2)C(=O)C(F)(F)C(=O)O)c1 (stereo unspecified)

Ki (Chymase): 33.7 nM
Compound: CCN(CC)C(=O)CCNC(=O)C(F)(F)C(=O)C(Cc1ccccc1)NC(=O)Cn1c(-c2cccc(C)c2)ncc(N)c1=O (stereo unspecified)

Ki (Chymase): 13.8 nM
Compound: COc1cccc(-c2ncc(N)c(=O)n2CC(=O)NC(Cc2ccccc2)C(=O)C(F)(F)C(=O)NCc2ccccc2)c1 (stereo unspecified)

Ki (Chymase): 74.3 nM
Compound: Nc1cnc(-c2cccnc2)n(CC(=O)NC(Cc2ccccc2)C(=O)C(F)(F)C(=O)NCc2ccccc2)c1=O (stereo unspecified)

Ki (Chymase): 15.7 nM
Compound: Nc1cnc(-c2cccc(F)c2)n(CC(=O)NC(Cc2ccccc2)C(=O)C(F)(F)C(=O)NCc2ccccc2)c1=O (stereo unspecified)

Ki (Chymase): 3.56 nM
Compound: Cc1cccc(-c2ncc(N)c(=O)n2CC(=O)NC(Cc2ccccc2)C(=O)C(F)(F)C(=O)NCC(=O)N2CCCCCC2)c1 (stereo unspecified)

Ki (Chymase): 84.7 nM
Compound: Nc1cnc(-c2ccncc2)n(CC(=O)NC(Cc2ccccc2)C(=O)C(F)(F)C(=O)NCc2ccccc2)c1=O (stereo unspecified)

Vd [1]: 0.257 L/kg | Vd [2]: 0.369 L/kg | AUC [3]: 5720 ng·h/mL | AUC [4]: 18500 ng·h/mL | clearance [5]: 2.28 mL/min/kg | bioavailability [6]: 32% | Tmax [7]: 0.7 h | Cmax [8]: 1520 ng/mL | Tmax [9]: 1.3 h | half-life [10]: 1.4 h | clearance [11]: 3.25 mL/min/kg | AUC [12]: 7330 ng·h/mL | AUC [13]: 12100 ng·h/mL | bioavailability [14]: 17% | Cmax [15]: 7320 ng/mL | NI [16]: inactive | NI [17]: inactive | Ki (Cathepsin G): 1390 nM | Ki (Mast cell protease 9): 1260 nM | NI [18]: inactive | half-life [19]: 2.1 h
Compound: Nc1cnc(-c2cccc(Cl)c2)n(CC(=O)NC(Cc2ccccc2)C(=O)C(F)(F)C(=O)NCc2ccccc2)c1=O (stereo unspecified)

Ki (Chymase): 10.2 nM
Compound: Cc1cccc(-c2ncc(N)c(=O)n2CC(=O)NC(Cc2ccccc2)C(=O)C(F)(F)C(=O)NCC(=O)N2CCCCC2)c1 (stereo unspecified)

Ki (Chymase): 16.6 nM
Compound: Cc1cccc(-c2ncc(N)c(=O)n2CC(=O)NC(Cc2ccccc2)C(=O)C(F)(F)C(=O)Nc2ccc(C(=O)O)cc2)c1 (stereo unspecified)

Ki (Chymase): 23 nM | Selectivity [20]: 62.2
Compound: Cc1cccc(-c2ncc(N)c(=O)n2CC(=O)NC(Cc2ccccc2)C(=O)C(F)(F)C(=O)NCCC(=O)O)c1 (stereo unspecified)

Ki (Chymase): 9.32 nM
Compound: CCN(CC)C(=O)CNC(=O)C(F)(F)C(=O)C(Cc1ccccc1)NC(=O)Cn1c(-c2cccc(C)c2)ncc(N)c1=O (stereo unspecified)

Ki (Chymase): 7.71 nM
Compound: CCNC(=O)CNC(=O)C(F)(F)C(=O)C(Cc1ccccc1)NC(=O)Cn1c(-c2cccc(C)c2)ncc(N)c1=O (stereo unspecified)

Ki (Chymase): 90.7 nM
Compound: CNC(=O)C(F)(F)C(=O)C(Cc1ccccc1)NC(=O)Cn1c(-c2cccc(C)c2)ncc(N)c1=O (stereo unspecified)

Ki (Chymase): > 10000 nM
Compound: CCOC(=O)C(F)(F)C(=O)C(Cc1ccccc1)NC(=O)Cn1c(-c2cccc(C)c2)ncc(N)c1=O (stereo unspecified)

Ki (Chymase): 12 nM | Selectivity [20]: 120
Compound: Cc1cccc(-c2ncc(N)c(=O)n2CC(=O)NC(Cc2ccccc2)C(=O)C(F)(F)C(=O)NCC(N)=O)c1 (stereo unspecified)

Ki (Chymase): 16.9 nM | Selectivity [20]: 114
Compound: Cc1cccc(-c2ncc(N)c(=O)n2CC(=O)NC(Cc2ccccc2)C(=O)C(F)(F)C(=O)NCc2ccccc2)c1 (stereo unspecified)

Ki (Chymase): 440 nM | Selectivity [20]: 7.45
Compound: Nc1cnc(-c2ccc(F)cc2)n(CC(=O)NC(Cc2ccccc2)C(=O)C(F)(F)C(=O)NCc2ccccc2)c1=O (stereo unspecified)

Ki (Chymase): 10.2 nM
Compound: COC(=O)CNC(=O)C(F)(F)C(=O)C(Cc1ccccc1)NC(=O)Cn1c(-c2cccc(C)c2)ncc(N)c1=O (stereo unspecified)

Source: ChEMBL document CHEMBL1134398, “Synthesis, structure-activity relationships, and pharmacokinetic profiles of nonpeptidic difluoromethylene ketones as novel inhibitors of human chymase” (J Med Chem, 2001)
